The values below come from ChEMBL document CHEMBL2401736, “HCV NS5A replication complex inhibitors. Part 5: discovery of potent and pan-genotypic glycinamide cap derivatives” (Bioorg Med Chem Lett, 2013).

As a reminder, the clearance is the volume of plasma or blood freed of the substance per unit of time. The AUC(0-t) is the area under the concentration-time curve up to a stated or last time point. High values mean more exposure, low ones less exposure. Usually EC50 stands for the concentration needed to bring the measured effect to its halfway point. Read a high EC50 as lower potency in that assay. The pKa is the negative logarithm of the acid dissociation constant.

A short description of data set [1]: Permeability of the compound across human Caco2 cells. The settings on record: Caco-2, read-out: permeability. It counts as ADME, cell-based. Background: Passage across Caco-2 layers is used to estimate intestinal permeability.
A short description of data set [2]: Metabolic stability in rat liver microsomes assessed as compound remaining after 10 mins. In kind it is ADME, Microsome. The settings on record: read-out: Stability. The method in brief:
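Compound incubated with rat liver microsomes for 10 min; read-out is the percentage of parent remaining.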
For orientation: Liver microsomes are vesicles of endoplasmic reticulum, rich in cytochrome P450 enzymes.

Data set [3] is described as follows: Clearance in rat at 2 mg/kg, iv after 4 hrs. It counts as ADME, organism-based. Set-up: dose 2 mg/kg, route intravenous. The settings on record: in vivo. The method in brief:
(§1)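 Rat 4 h PK screen: 2 mg/kg IV and 5 mg/kg PO, each dose as its line states. Plasma sampled 5 times (0.17, 0.5, 1, 2 and 4 h); n = 2 rats.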

Data set [4] is described as follows: AUC (0 to 4 hrs) in rat at 2 mg/kg, iv. In kind it is ADME, organism-based. Set-up: time < 4 hr, dose 2 mg/kg, route intravenous. The settings on record: plasma. Summed up:
as §1

The nature of data set [5]: (§2) AUC (0 to 4 hrs) in rat at 5 mg/kg, po. It counts as ADME, organism-based, Plasma. Set-up: time < 4 hr, dose 5 mg/kg, route oral. The settings on record: plasma. The method in brief: as §1
Data set [6] has as its system Bovine viral diarrhea virus 1. As to the kind of experiment: Antiviral activity against Bovine viral diarrhea virus by luciferase assay. It counts as functional, organism-based. Summed up: (§3)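 EC50 values are means of at least two experiments, with at most threefold variation between them.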
Data set [7] deals with Hepatitis C virus. As to the kind of experiment: Antiviral activity against Hepatitis C virus genotype 1b by FRET assay. In kind it is functional, organism-based, Hepacivirus hominis. The method in brief:
as §3

Data set [8] has as its system Hepatitis C virus. The data set is described as follows: Antiviral activity against Hepatitis C virus genotype 1a by ELISA. It counts as functional, organism-based, Hepacivirus hominis, subtype 1a. Summed up: as §3
For orientation: ELISA stands for enzyme-linked immunosorbent assay.

Data set [9] can be described thus: Dissociation constant, pKa of the compound in MeOH/H2O at pH 2 to 11. In kind it is physicochemical. Summed up: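 pKa found by potentiometric titration over pH 2–11 in varying MeOH/H2O mixtures.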
The test system of data set [10] is Hepatitis C virus. As to the kind of experiment: Antiviral activity against Hepatitis C virus genotype 5a. In kind it is functional, organism-based, Hepacivirus hominis.
In data set [11] the test system is Hepatitis C virus. The data set is described as follows: Antiviral activity against Hepatitis C virus genotype 3a YH. It counts as functional, organism-based, Hepacivirus hominis. The settings on record: subtype 3a YH.
Data set [12] relates to Hepatitis C virus. As to the kind of experiment: Antiviral activity against Hepatitis C virus genotype 4a. In kind it is functional, organism-based, Hepacivirus hominis.
The test system of data set [13] is Hepatitis C virus. As to the kind of experiment: Antiviral activity against Hepatitis C virus genotype 3a. In kind it is functional, organism-based, Hepacivirus hominis.
Data set [14] deals with Hepatitis C virus. The data set is described as follows: Antiviral activity against Hepatitis C virus genotype 2a NIH. It counts as functional, organism-based, Hepacivirus hominis. The settings on record: subtype 2a NIH.
Data set [15] has as its system Hepatitis C virus. As to the kind of experiment: Antiviral activity against Hepatitis C virus genotype 1b harboring NS5A L31V/Y93H double mutant by FRET assay. It counts as functional, organism-based, Hepacivirus hominis.
The subject of data set [16] is Rattus norvegicus. The description is as §2. Set-up: time < 4 hr, dose 5 mg/kg, route oral. The settings on record: in vivo, 4 h, BLD = below limit of detection. It counts as ADME, organism-based, Plasma. Summed up: as §1
The test system of data set [17] is Hepatitis C virus. The data set is described as follows: Ratio of EC50 for Hepatitis C virus genotype 1b harboring NS5A L31V/Y93H double mutant to EC50 for Hepatitis C virus genotype 1b. In kind it is functional, Hepacivirus hominis.
[18] abbreviates: Bovine viral diarrhea virus isolates and strains.

Take `CC(=O)N[C@H](C(=O)N1CCC[C@H]1C(=O)Nc1ccc(C#Cc2ccc(NC(=O)[C@@H]3CCCN3C(=O)[C@@H](NC(C)=O)c3ccccc3)cc2)cc1)c1ccccc1`: in [1], the Papp was under 1.5 ×10⁻⁶ cm/s. The remaining at 10 min in data set [2] is 100%. In addition, the clearance in data set [3] turned out to be 13.3 mL/min/kg. Besides, the AUC(0-t) at 4 h turned out to be 2.11 µM·h in [4] and 0.093 µM·h in [5]. Further, the EC50 in data set [6] (setting [18]) is over 10000 nM; in [7] (Hepatitis C virus, genotype 1b), 0.005 nM; in data set [8] (Hepatitis C virus, subtype 1a), 24 nM.
`O=C1CN(C(C(=O)N2CCC[C@H]2C(=O)Nc2ccc(C#Cc3ccc(NC(=O)[C@@H]4CCCN4C(=O)C(c4ccccc4)N4CCNC(=O)C4)cc3)cc2)c2ccccc2)CCN1` (stereo partly drawn): the pKa in data set [9] stood at 2.5. Moreover, the EC50 in data set [7] (Hepatitis C virus, genotype 1b) is under 4.6 nM; in data set [8] (Hepatitis C virus, subtype 1a), 388 nM.
As to `O=C(Nc1ccc(/C=C/c2ccc(NC(=O)[C@@H]3CCCN3C(=O)Cc3ccccc3)cc2)cc1)[C@@H]1CCCN1C(=O)Cc1ccccc1`, the 50% effective concentration (EC50) was under 0.23 nM in [10]; over 3000 nM in data set [11]; 0.16 nM in data set [12]; 0.3 nM in data set [13]; 260 nM in data set [14]; over 10000 nM in data set [6] (setting [18]). The EC50 in [7] (Hepatitis C virus, genotype 1b) was 0.086 nM; in data set [8] (Hepatitis C virus, subtype 1a) it was over 10000 nM.
As for `COC(=O)N[C@@H](C(=O)N1CCC[C@H]1C(=O)Nc1ccc(C#Cc2ccc(NC(=O)[C@@H]3CCCN3C(=O)[C@H](NC(=O)OC)c3ccccc3)cc2)cc1)c1ccccc1`, the EC50 is 382 nM in data set [15]; over 10000 nM in [6] (setting [18]); 0.013 nM in data set [7] (Hepatitis C virus, genotype 1b); 26 nM in [8] (Hepatitis C virus, subtype 1a).
As to `O=C(Nc1ccc(C#Cc2ccc(NC(=O)[C@@H]3CCCN3C(=O)[C@@H](c3ccccc3)N3CCOCC3)cc2)cc1)[C@@H]1CCCN1C(=O)[C@@H](c1ccccc1)N1CCOCC1`, the pKa in data set [9] came out at 4.6. Further, the EC50 was over 10000 nM in data set [6] (setting [18]); under 4.6 nM in data set [7] (Hepatitis C virus, genotype 1b); 125 nM in data set [8] (Hepatitis C virus, subtype 1a).
As for `CN1CCN(C(C(=O)N2CCC[C@H]2C(=O)Nc2ccc(C#Cc3ccc(NC(=O)[C@@H]4CCCN4C(=O)C(c4ccccc4)N4CCN(C)CC4)cc3)cc2)c2ccccc2)CC1` (stereo in doubt; 5i.1), the Papp in data set [1] is under 1.5 ×10⁻⁶ cm/s. Moreover, the remaining at 10 min in data set [2] was 100%. For the same compound, the AUC result in [16] is on record as “BLD”. Moreover, the values for the concentration giving a half-maximal response (EC50) in data set [6], in data set [7] and in data set [8] were over 3330 nM, 0.152 nM and under 4.6 nM, respectively.
As for `COc1cccc2c(C(=O)N3CCC[C@H]3C(=O)Nc3ccc(/C=C/c4ccc(NC(=O)[C@@H]5CCCN5C(=O)c5nc(Cl)cc6c(OC)cccc56)cc4)cc3)nc(Cl)cc12`, the EC50 in data set [10] is 3 nM; in data set [11], 74.9 nM; in data set [12], over 10000 nM; in data set [13], 3.2 nM; in [14], 14 nM; in data set [6] (setting [18]) it was over 10000 nM. For the same compound, the concentration for a half-maximal effect (EC50) in data set [7] (Hepatitis C virus, genotype 1b) was 7.1 nM; in [8] (Hepatitis C virus, subtype 1a) it was 19 nM.
The compound `O=C(Nc1ccc(C#Cc2ccc(NC(=O)[C@@H]3CCCN3C(=O)[C@@H](c3ccccc3)N3CCCC3)cc2)cc1)[C@@H]1CCCN1C(=O)[C@@H](c1ccccc1)N1CCCC1` registered a pKa in data set [9] of 8.1. For the same compound, the EC50 in data set [6] (setting [18]) was 1380 nM; in [7] (Hepatitis C virus, genotype 1b) it was under 4.6 nM; in data set [8] (Hepatitis C virus, subtype 1a) it was 19 nM.
Regarding `O=C(Nc1ccc(C#Cc2ccc(NC(=O)[C@@H]3CCCN3C(=O)C(c3ccccc3)N3CCC(O)CC3)cc2)cc1)[C@@H]1CCCN1C(=O)C(c1ccccc1)N1CCC(O)CC1` (stereo in doubt; 5g.1), the concentration giving a half-maximal response (EC50) is 0.017 nM in data set [10]; 5.4 nM in [11]; 0.042 nM in data set [12]; 0.037 nM in [13]; 0.083 nM in [14]; 12 nM in [15]. Moreover, the EC50 in data set [6] is 6980 nM; in data set [7], under 0.13 nM; in data set [8], 0.82 nM. Besides, in data set [9], the pKa came out at 6.8. Also, the “Ratio EC50” value in data set [17] is listed as over 90.
Take `CN(C)C(C)(C(=O)N1CCC[C@H]1C(=O)Nc1ccc(C#Cc2ccc(NC(=O)[C@@H]3CCCN3C(=O)C(C)(c3ccccc3)N(C)C)cc2)cc1)c1ccccc1` (single isomer, unassigned; diastereomer 2): the 50% effective concentration (EC50) in [6] (setting [18]) was 769 nM; in data set [7] (Hepatitis C virus, genotype 1b), under 4.6 nM; in data set [8], 1080 nM.
As to `CN(C)[C@H](C(=O)N1CCC[C@H]1C(=O)Nc1ccc(C#Cc2ccc(NC(=O)[C@@H]3CCCN3C(=O)[C@H](c3ccccc3)N(C)C)cc2)cc1)c1ccccc1`, the EC50 in [6] (setting [18]) is 1200 nM; in [7] (Hepatitis C virus, genotype 1b), under 4.6 nM; in [8] (Hepatitis C virus, subtype 1a), 628 nM.
For the compound `CN(C)[C@H](Cc1ccccc1)C(=O)N1CCC[C@H]1C(=O)Nc1ccc(C#Cc2ccc(NC(=O)[C@@H]3CCCN3C(=O)[C@@H](Cc3ccccc3)N(C)C)cc2)cc1`, the EC50 is 1730 nM in data set [6] (setting [18]); under 4.6 nM in data set [7] (Hepatitis C virus, genotype 1b); 1290 nM in data set [8] (Hepatitis C virus, subtype 1a).
With `O=C(C(=O)N1CCC[C@H]1C(=O)Nc1ccc(/C=C/c2ccc(NC(=O)[C@@H]3CCCN3C(=O)C(=O)c3ccccc3)cc2)cc1)c1ccccc1`, the concentration for a half-maximal effect (EC50) in data set [6] (setting [18]) was over 10000 nM; in data set [7] (Hepatitis C virus, genotype 1b), 4.6 nM; in [8] (Hepatitis C virus, subtype 1a) it was 447 nM.
